Data on 99 compounds can be found in ChEMBL document CHEMBL4513216, “Probing the Open Global Health Chemical Diversity Library for Multistage-Active Starting Points for Next-Generation Antimalarials” (ACS Infect Dis, 2020).

The data set can be described thus: Toxicity liver stage against HepG2, at 10uM. The arrangement: test concentration 10 uM, cell line HepG2-A16-CD81EGFP. In kind it is cell-based. The following applies: human, HepG2-A16-CD81EGFP cells; read-out: INHIBITION
The method in brief: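 Uninfected HepG2-A16-CD81EGFP cells, 3 × 10^3 per well, 1536-well, plated on prespotted compound at 10 μM final, parasite-free screening media added to match infected plates; puromycin 10 μM positive, DMSO 0.5% negative; run in parallel with 48 h PbLuc assay at 37 °C, 5% CO2; viability by CellTiter-Glo luminescence, normalized to controls.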
For the compound `COc1cc2nc(C)n(CC(=O)NCC(C)C)c(=O)c2cc1OC`, the cytotoxicity at 10 µM is -4.76%.

For `CC(=O)c1cccc(NC(=O)Cn2cnc(-c3ccccc3)cc2=O)c1`, the cytotoxicity at 10 µM is -12.3%. Regarding `CS(=O)(=O)N1CCN(c2ccc(Nc3ccccn3)nn2)CC1`, the cytotoxicity at 10 µM is -6.01%. In the case of `N#Cc1cccc(C(=O)N2CC(c3nc(-c4ccc[nH]c4=O)no3)C2)c1` it was -4.13%; in that of `CS(=O)(=O)C1CCN(S(=O)(=O)c2ccc(F)c(F)c2)C1` (centres undefined), -9.52%. In the case of `CCOCC1CN(C(=O)N2CCCC2)Cc2cnn(C)c21` (centres undefined) it was -0.96%; in that of `Cc1ccc(CN2CC[C@H]3C[C@H](c4nc(C5CC5)cs4)O[C@@H]3C2)o1`, 3.81%. As for `COc1cc(OC)c(-n2nnc(C(=O)O)c2C)cc1Cl`, the cytotoxicity at 10 µM is -16.8%. In the case of `CCCNC(=O)NC(C)c1ccccn1` (centres undefined) it was -8.26%; in that of `Cc1nc(NC(=O)C(C)n2ncc(Br)c2C)sc1C` (centres undefined), 10.3%. In the case of `Cc1ccnc(C2(C)CCCN2S(=O)(=O)c2cccnc2)n1` (centres undefined) it was 5.95%; in that of `CC(=O)N1CCCC1(C)c1nc(C)no1` (centres undefined), 2.71%.

For the compound `O=C(O)c1cn2cc(C(F)(F)F)ccc2n1`, the cytotoxicity at 10 µM stood at 3.52%. In the case of `CN1CCN(C(=O)Cc2csc(-c3ccsc3)n2)C(c2ccccc2)C1` (centres undefined) it was -8.38%; in that of `Cc1ccnc2c1NC(=O)CN2C(=O)CCc1cccs1`, -19.5%; in that of `COc1cccc(COC(C)C(=O)NCc2nnc3n2CCC3)c1` (centres undefined), 8.67%.

Regarding `CC(NC(=O)N1CCC1)c1ccc(S(N)(=O)=O)cc1` (centres undefined), the cytotoxicity at 10 µM is -8.64%. As for `CC(C)(CNC(=O)C1CCCN(C(N)=O)C1)c1cccc(Cl)c1` (centres undefined), the cytotoxicity at 10 µM stood at 1.75%. In the case of `CC(C1CC1)N(C)Cc1nnc(-c2ccco2)o1` (centres undefined) it was -2.14%. Then `Cc1cn2c(n1)CCC(NS(=O)(=O)c1sc(C)nc1C)C2` (centres undefined), with -20.8%; and `CNC(=O)c1cccc(CCNS(C)(=O)=O)c1`, with 13.4%. `CN(C)c1ccc(C(=O)N2CCCC2c2ccc(Cl)cc2)cc1` (centres undefined): the cytotoxicity at 10 µM was determined as 1.21%. Turning to `COCCCn1ccc(NC(=O)NCc2cccc(N(C)C)c2)n1`, the cytotoxicity at 10 µM turned out to be 2.4%. As to `COCC(C)NC(=O)Nc1cc(-c2ccccc2C)nn1CCO` (centres undefined), the cytotoxicity at 10 µM was -14.3%. In the case of `COc1c(CNCC(O)COc2ccc3c(c2)OCO3)c(C)nn1C` (centres undefined) it was 3.07%; in that of `c1ccc2c(c1)CCC21CN(CCc2ccncc2)CCO1` (centres undefined), -0.934%; in that of `CC(C(=O)N1CCOCC1)N1CCc2cncnc2C1` (centres undefined), -5.05%.

As for `CCC1COCCN1C(=O)NCc1cccc(-c2cnn(C)c2)c1` (centres undefined), the cytotoxicity at 10 µM is -1.62%. Take `CC(C)Cc1noc(COc2ccc(N(C)C(N)=O)cc2)n1`: the cytotoxicity at 10 µM is 34.4%. Then `CCn1nc(C)c(CNCCn2cc(C)cn2)c1C`, with -4.91%. Then `O=C(c1ccc(O)nc1)N1CCN(C(=O)c2ccc(F)c(F)c2)CC1`, with -10.3%; and `CC(C)C(C)(C#N)NC(=O)Cn1cc(I)cn1` (centres undefined), with 18.1%; and `CN(C(=O)c1cccc(OCC(F)F)n1)c1ccc2c(c1)CCO2`, with 43%. Then `FC(F)(F)c1cc(NCCn2ncnn2)nc(-c2cccnc2)n1`, with 18.9%; and `CCC(C(=O)N1CCCSCC1)N1CCCC1=O` (centres undefined), with 6.27%; and `Cc1cnn(CCNc2nc(C)cc(N(C)C)n2)c1`, with 5.36%. For `CNc1nc(CNC(=O)Nc2ccc(OC)cc2C)cs1`, the cytotoxicity at 10 µM is -8.17%. Then `CCN(CC(=O)NC)S(=O)(=O)N1CCCCCC1`, with 5.04%. On to `CCCc1nc(C)c(C(=O)NS(=O)(=O)c2ccc(C#N)cc2)s1`, for which the cytotoxicity at 10 µM was -12%.

`O=C(c1ccco1)N1CCCC1C1CCN(Cc2ccccc2)CC1` (centres undefined): the cytotoxicity at 10 µM was found to be 0.821%. In the case of `CN(C)c1cc(C(=O)NCCc2n[nH]c(=O)[nH]2)ccn1` it was -1.89%; in that of `O=C(c1ccco1)N1CCc2onc(Cn3cccn3)c2C1`, -1.22%; in that of `Cc1nc2c(c(N3CCC(O)(CN4CCCC4)CC3)n1)CCN(C)CC2`, -2.84%.

Consider `CNc1nc(C(=O)N2CCC3(CCCN(CC4CC4)C3=O)C2)cs1` (centres undefined), for which the cytotoxicity at 10 µM is 5.33%. In the case of `Cc1nc(C)n(CC(C)C(=O)N2CCC(N3CCC(O)CC3)CC2)n1` (centres undefined) it was 1.43%; in that of `CC(c1nccs1)n1cc(-c2cc(CN3CCCCC3)cs2)nn1` (centres undefined), 1.22%; in that of `COc1ccc(NC(=O)N2CCC3(CC2)NC(=O)CC3C(=O)O)cc1Cl` (centres undefined), -3.06%. For the compound `CN(Cc1cnccn1)C(=O)c1ccc(CSc2nnc[nH]2)o1`, the cytotoxicity at 10 µM came to 1.22%.

For `CN(CCCOc1ccccc1Cl)C(=O)CN1CCCCCC1=O`, the cytotoxicity at 10 µM was -9.63%. Then `O=C(CCn1cccn1)N1CCC(C2CCN(c3ncccn3)CC2)C1` (centres undefined), with 5.33%; and `COc1ccc(C(=O)O)cc1-c1cccc2c1CCNC2`, with 0.979%. Then `Cc1cc(C(=O)N(C)C2CCN(C)C2)c2ccc(F)cc2n1` (centres undefined), with -2.55%; and `COc1ccc(Cn2cc(C(=O)N(C)Cc3cnccn3)nn2)cc1`, with 9.81%.

Consider `CN(Cc1cccc(-n2cccn2)c1)C(=O)c1ccnc(N)c1`, for which the cytotoxicity at 10 µM is -0.491%. In the case of `Cc1ccccc1CN(Cc1ccncc1)CC(C)C` it was 11.9%; in that of `CCn1nc(C)cc1S(=O)(=O)N1CCC2(CC(=O)NC2=O)C1` (centres undefined), 0.0942%; in that of `CN(c1ncccc1CNCc1ncc[nH]1)C1CCCCC1`, -7.28%.

As for `CCN1CCC(CC(=O)N2CCN(c3ccccc3OC)CC2C)CC1` (centres undefined), the cytotoxicity at 10 µM was -4.9%. In the case of `Cc1nnc(CN(C)C2CCN(CCc3ccccn3)CC2)o1` it was 1.04%. Consider `CC(C(=O)NCc1ccc(N2CCCC2)nc1)n1cncn1` (centres undefined), for which the cytotoxicity at 10 µM was -22.4%. For `CCc1nc(C2CCCN2Cc2ccn(C)c(=O)c2)no1` (centres undefined), the cytotoxicity at 10 µM was -4.25%.

Regarding `CCN(CC)Cc1ccc(C(=O)N2CCN(CC(C)O)CC2)o1` (centres undefined), the cytotoxicity at 10 µM is -9.65%. `CCc1nnc2n1CCN(C(=O)c1nc(-c3ccco3)sc1C)C2`: the cytotoxicity at 10 µM was -1.19%. Then `CCN(CC)CC(=O)N1CCCC1Cn1cccn1` (centres undefined), with -3.08%; and `COc1ccc(S(=O)(=O)NCc2cccnc2N(C)C)cc1`, with 5.32%. As for `CNC(=O)CS(=O)(=O)Cc1cc(Cl)c2c(c1)OCCO2`, the cytotoxicity at 10 µM was -4.17%.

For `CCOc1ccccc1CNC1CCCN(Cc2noc(C)n2)C1` (centres undefined), the cytotoxicity at 10 µM is -13.1%. Then `Cc1cccc(C2(CNC(=O)CO)CCCC2)c1`, with -19.1%. Then `O=C1C(NS(=O)(=O)c2ccc(F)c(F)c2)CCN1Cc1ccccc1` (centres undefined), with -2.81%; and `Cc1cc(C)n(C2CN(CC(O)c3ccc(S(C)(=O)=O)cc3)C2)n1` (centres undefined), with -12.9%; and `CC(C)c1noc(CCCC(=O)NCC2CCS(=O)(=O)C2)n1` (centres undefined), with -22.3%. Then `Cc1ccc(NC2CCN(C(=O)c3cccnc3N(C)C)CC2)nn1`, with -12.1%. For the compound `c1ccc2c(OCCN3CCn4c(nnc4C4CC4)C3)cccc2c1`, the cytotoxicity at 10 µM was -3.87%. In the case of `c1ccc(Cc2nnc(CN3CCn4c(nnc4C4CC4)C3)o2)cc1` it was -0.192%; in that of `CN(C)C1CCCN(C(=O)NCc2ccccc2-n2cccn2)C1` (centres undefined), -4.14%; in that of `Cc1cc(C)cc(OCCN(C)C(=O)NC(C)c2nncn2C)c1` (centres undefined), -19.1%.

Consider `CCOc1ncccc1CNC(=O)NCCNC(=O)c1ccco1`, for which the cytotoxicity at 10 µM worked out at 1.16%. In the case of `Cc1cccc(C(=O)NCCCN2CCc3ccccc3C2)c1C` it was -4.71%; in that of `CCc1noc(CN(Cc2cccs2)CC2CCCO2)n1` (centres undefined), -8.66%; in that of `CCc1nccn1C1CCCN(C(=O)c2ccoc2C)C1` (centres undefined), -28%. In the case of `COc1cc(CNCc2c(C)nn(C)c2N(C)C)ccc1OCCO` it was -7.59%; in that of `Cc1cnn(CC2CN(Cc3nc(-c4ccccn4)no3)CCO2)c1` (centres undefined), -22.6%; in that of `Cc1nn(C)c(Cl)c1C1CCCN1CC(=O)Nc1cccnc1` (centres undefined), -17.2%.

Take `CC(=O)N1CCCN(C(=O)NC(C)Cn2cccn2)CC1` (centres undefined): the cytotoxicity at 10 µM was -13%.

With `CCc1nc(CN(C)C2CCN(Cc3nnc(C4CCC4)o3)C2)no1` (centres undefined), the cytotoxicity at 10 µM is 0.239%.

In the case of `O=S(=O)(CCNC1CCc2ncnn2C1)c1ccc(Cl)cc1` (centres undefined), the cytotoxicity at 10 µM is -32.2%.

For `O=C(Cc1cn2ccccc2n1)N1CCCC(n2cccn2)C1` (centres undefined), the cytotoxicity at 10 µM was -5.16%. On to `Cn1ccc(CN2CCN(CC3CC3)CC2)cc1=O`, for which the cytotoxicity at 10 µM is -16.6%. In the case of `Cc1nc(CN(C)C2CCN(Cc3c(C)noc3C)C2)no1` (centres undefined) it was 6.66%; in that of `Cc1noc(C(C)N2CCN(Cc3cccc(C#N)c3)CC2)n1` (centres undefined), -5.72%. In the case of `CN(Cc1ccco1)C(=O)CN1CCCC(Cn2cncn2)C1` (centres undefined) it was -4%; in that of `CCCc1n[nH]c(C2CN(C(=O)C3=COCCC3)CCO2)n1` (centres undefined), -5.04%; in that of `CC(C)c1noc(C(C)N2CCN(CCN3CCCC3=O)CC2)n1` (centres undefined), -10.6%. Then `Cc1cnn(CCNCc2nnc(C3CC3)o2)c1`, with -7.89%. As for `Cc1ncc(CN2CCCC(O)(c3ccc(F)cc3)CC2)n1C` (centres undefined), the cytotoxicity at 10 µM was -4.04%.

As for `CC(C)CCN1C2(CCN(C(=O)CN(C)C)C2)c2ccccc2S1(=O)=O` (centres undefined), the cytotoxicity at 10 µM was -4.14%. Then `CN(C)C(=O)[C@@H]1C[C@@H]2CCN(C3CCOCC3)C[C@H]2O1`, with 7.86%.

As to `COCCN1C[C@@H]2CC[C@H]1CN(CC(=O)Nc1ccn(C)n1)C2`, the cytotoxicity at 10 µM was -8.39%. Then `CSc1ccccc1C(=O)N1C[C@@H]2CC[C@H]1CN(C(=O)N(C)C)C2`, with -3.99%.
